Reference: ChEMBL document CHEMBL4196009, “Novel vitexin-inspired scaffold against leukemia” (Eur J Med Chem, 2018)
Activity calls are given as the source filed them. No cut-off for these calls is given here.

Experiments:
KOPN-8 [1] = test: Cell cycle arrest in human KOPN8 cells assessed as accumulation at S phase at 10 uM after 24 hrs by propidium iodide staining-based flow cytometry (reference value: 66.56%); type: functional
Summary of the method: (§1)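 KOPN-8 cells treated 24 h alongside a DMSO vehicle and a staurosporine (2.0 µM) positive control. Apoptosis was scored by FITC Annexin V / propidium iodide flow cytometry with quadrant gating (early, late apoptotic). DNA content was measured by PI staining to give the percentage of cells in G0/G1, S and G2/M. Groups were compared by t-test; error bars are SD.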

KOPN-8 [2] = test: Effect on c-Myc expression in human KOPN8 cells after 3 to 24 hrs by Western blot analysis; type: functional, cell-based
Summary of the method: (§2)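 KOPN-8 cells were treated at 10–100 µM final, with or without N-acetylcysteine co-addition, for 3 h and 24 h. Lysates were analysed by Western blot for PARP cleavage, Mcl-1, phospho-Ser2 RNAPII CTD, c-Myc, total Rb and pRb. Levels are relative to the vehicle control.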

KOPN-8 [3] = test: Induction of apoptosis in human KOPN8 cells assessed as effect on Mcl-1 level at 30 uM pre-treated with NAC for 1 hr and measured after 3 hrs by Western blot analysis relative to control; type: functional
Summary of the method: (§3)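 KOPN-8 cells were exposed to compound for 3 h and 24 h, with or without N-acetylcysteine added to a parallel set as antioxidant. Lysates were analysed by Western blot for cleaved PARP, Mcl-1, Ser-2-phosphorylated RNAPII CTD, cMyc, total Rb and pRb. Signals were compared against controls for dose-dependent change.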

KOPN-8 [4] = test: Induction of apoptosis in human KOPN8 cells assessed as effect on Mcl-1 level at 100 uM after 3 hrs by Western blot analysis relative to control; type: functional; summary of the method: as §2
Homo sapiens [5] = species: Homo sapiens; test: Inhibition of RNA polymerase 2 C-terminal domain phosphorylation at Ser2 residue in human KOPN8 cells at 100 uM pre-treated with NAC for 1 hr and measured after 24 hrs by Western blot analysis relative to control; type: cell-based; summary of the method: as §3
Homo sapiens [6] = species: Homo sapiens; test: Inhibition of RNA polymerase 2 C-terminal domain phosphorylation at Ser2 residue in human KOPN8 cells at 30 uM after 24 hrs by Western blot analysis relative to control; type: cell-based; summary of the method: as §3
Homo sapiens [7] = species: Homo sapiens; test: Inhibition of RNA polymerase 2 C-terminal domain phosphorylation at Ser2 residue in human KOPN8 cells at 100 uM after 24 hrs by Western blot analysis relative to control; type: cell-based; summary of the method: as §3
KOPN-8 [8] = test: Effect on c-Myc expression in human KOPN8 cells at 30 uM pre-treated with NAC for 1 hr and measured after 24 hrs by Western blot analysis relative to control; type: functional
KOPN-8 [9] = test: Effect on c-Myc expression in human KOPN8 cells at 10 uM pre-treated with NAC for 1 hr and measured after 3 hrs by Western blot analysis relative to control; type: functional
[10] = target: T1, Retinoblastoma-associated protein (Homo sapiens) (UniProt P06400); test: Inhibition of Rb phosphorylation in human KOPN8 cells assessed as ratio of phosphorylated Rb to total Rb levels at 100 uM after 3 hrs by Western blot analysis relative to control; type: cell-based
T1 sequence (whole entry): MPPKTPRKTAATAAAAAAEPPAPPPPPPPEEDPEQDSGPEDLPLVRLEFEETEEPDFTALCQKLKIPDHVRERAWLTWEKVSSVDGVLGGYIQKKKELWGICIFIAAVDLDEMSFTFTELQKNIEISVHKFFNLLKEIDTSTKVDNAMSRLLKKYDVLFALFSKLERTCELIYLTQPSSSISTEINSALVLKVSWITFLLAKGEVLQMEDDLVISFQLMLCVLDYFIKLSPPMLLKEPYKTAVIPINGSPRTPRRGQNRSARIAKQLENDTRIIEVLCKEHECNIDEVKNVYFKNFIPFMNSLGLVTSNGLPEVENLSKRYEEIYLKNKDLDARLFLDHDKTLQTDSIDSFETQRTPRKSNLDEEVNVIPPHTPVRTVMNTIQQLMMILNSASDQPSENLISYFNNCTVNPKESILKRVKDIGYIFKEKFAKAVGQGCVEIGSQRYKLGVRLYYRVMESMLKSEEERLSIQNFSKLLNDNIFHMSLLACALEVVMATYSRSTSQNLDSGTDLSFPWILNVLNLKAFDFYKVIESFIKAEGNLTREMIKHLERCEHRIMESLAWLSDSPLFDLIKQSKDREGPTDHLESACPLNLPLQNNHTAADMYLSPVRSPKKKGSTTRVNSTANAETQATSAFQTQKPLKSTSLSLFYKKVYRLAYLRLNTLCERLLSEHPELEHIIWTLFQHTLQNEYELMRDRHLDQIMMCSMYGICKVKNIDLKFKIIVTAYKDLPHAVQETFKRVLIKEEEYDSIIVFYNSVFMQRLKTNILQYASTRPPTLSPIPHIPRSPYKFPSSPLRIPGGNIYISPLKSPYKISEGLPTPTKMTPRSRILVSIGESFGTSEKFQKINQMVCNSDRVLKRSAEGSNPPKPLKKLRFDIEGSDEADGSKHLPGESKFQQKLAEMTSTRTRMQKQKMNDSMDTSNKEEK
Summary of the method: (§4)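 KOPN-8 pre-B ALL cells were treated for 3 h and 24 h, with or without N-acetyl cysteine added to a parallel set of cells as an antioxidant/ROS quencher. Lysates were analysed by Western blot for phosphorylated Rb and total Rb. The same blots also probed PARP cleavage, Mcl-1, Ser-2-phosphorylated RNAPII CTD and cMyc.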

[11] = target: T1, Retinoblastoma-associated protein (Homo sapiens); test: Inhibition of Rb phosphorylation in human KOPN8 cells assessed as ratio of phosphorylated Rb to total Rb levels at 10 uM pre-treated with NAC for 1 hr and measured after 3 hrs by Western blot analysis relative to control; type: cell-based; summary of the method: as §4
KOPN-8 [12] = test: Induction of apoptosis in human KOPN8 cells assessed as necrotic cells at 5 uM after 24 hrs by Annexin V-FITC/propidium iodide staining-based flow cytometry (reference value: 0.2%); type: functional
Summary of the method: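 KOPN-8 cells were treated for 24 h, with a DMSO vehicle control and a staurosporine positive control. Cells were stained with FITC-Annexin V and propidium iodide and analysed by flow cytometry. Quadrant gating separated viable, early apoptotic, late apoptotic (Q2) and necrotic populations.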

SUP-B15 = test: Induction of apoptosis in human SUP-B15 cells assessed as viable cells at 5 uM after 24 hrs by Annexin V-FITC/propidium iodide staining-based flow cytometry (reference value: 82.8%); type: functional; settings: SUP-B15, 24 h, read-out: Activity
KOPN-8 [13] = test: Cell cycle arrest in human KOPN8 cells assessed as accumulation at S phase at 5 uM after 24 hrs by propidium iodide staining-based flow cytometry (reference value: 66.56%); type: functional; summary of the method: as §1
MDA-MB-231 [14] = test: Cell cycle arrest in human MDA-MB-231 cells assessed as accumulation at G2/M phase at 5 uM after 24 hrs by propidium iodide staining-based flow cytometry (reference value: 9.38%); type: functional
MDA-MB-231 [15] = test: Cell cycle arrest in human MDA-MB-231 cells assessed as accumulation at S phase at 5 uM after 24 hrs by propidium iodide staining-based flow cytometry (reference value: 20.15%); type: functional
KOPN-8 [16] = test: Induction of apoptosis in human KOPN8 cells assessed as upregulation of cleaved PARP level at 0.5 uM after 3 hrs by Western blot analysis; type: functional, cell-based; summary of the method: as §3

fold change (FC) [10]	fold change (FC) [11]	SMILES	Activity (KOPN-8 [1]) [%]	Activity (KOPN-8 [2])	fold change (FC) (KOPN-8 [3])	fold change (FC) (KOPN-8 [4])	fold change (FC) (Homo sapiens [5])	fold change (FC) (Homo sapiens [6])	fold change (FC) (Homo sapiens [7])	fold change (FC) (KOPN-8 [8])	fold change (FC) (KOPN-8 [9])	Activity (KOPN-8 [12]) [%]	viability at 5 µM (SUP-B15) [%]	Activity (KOPN-8 [13]) [%]	Activity (MDA-MB-231 [14]) [%]	Activity (MDA-MB-231 [15]) [%]	Activity (KOPN-8 [16])
1	1	COc1ccc(-c2c(I)c(=O)c3c(OC)cc(OC)cc3n2S(=O)(=O)c2ccc(OC)cc2)cc1	25.66	Dose-dependent effect	0.8	0.6	0.1	1.6	0.2	1	0.9						
		CN(C)C(=O)c1cc2cnc(Nc3ccc(N4CCNCC4)cn3)nc2n1C1CCCC1 [RIBOCICLIB]										0.3	35.4	25.55	4.51	4.64	Active
